{"source": "ChEMBL document CHEMBL1147707", "about": "“Novel substituted naphthalen-1-yl-methanone derivatives as anti-hyperglycemic agents” (Bioorg Med Chem Lett, 2006)", "key": {"Rattus norvegicus [1]": {"test_system": "Rattus norvegicus", "assay": "Antihyperglycemic activity in sucrose-loaded Sprague-Dawley rat at 100 mg/kg", "type": "functional", "procedure,_shortened": "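Male rats (169 ± 20 g) fasted 16 h; those with glucose 60–80 mg/dl, in groups of five to six, received compound orally as a 1.0% gum acacia suspension at 100 mg/kg, and controls got vehicle alone. Sucrose (10.0 g/kg, oral) followed 30 min later. Glucose was read at 30, 60, 90 and 120 min, and % fall was taken from AUC versus control (active if p < 0.05).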"}, "Rattus norvegicus [2]": {"test_system": "Rattus norvegicus", "assay": "Antihyperglycemic activity in sucrose charged streptozotocin-induced beta cell damaged diabetic Sprague-Dawley rat at 100 mg/kg", "type": "functional", "procedure,_shortened": "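Overnight-fasted male rats got streptozotocin at 60 mg/kg i.p., freshly dissolved in 100 mM citrate buffer pH 4.5. Those with glucose 150–250 mg/dl at 48 h were grouped. Each rat was given sucrose at 2.5 g/kg after test-sample treatment. Glucose was measured at 30, 60, 90, 120, 180, 240 and 300 min and 24 h after dosing, with food withheld.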"}, "Glucagon receptor": {"molecular_target": "Glucagon receptor (Homo sapiens, UniProt P47871)", "sequence (P47871 whole entry)": "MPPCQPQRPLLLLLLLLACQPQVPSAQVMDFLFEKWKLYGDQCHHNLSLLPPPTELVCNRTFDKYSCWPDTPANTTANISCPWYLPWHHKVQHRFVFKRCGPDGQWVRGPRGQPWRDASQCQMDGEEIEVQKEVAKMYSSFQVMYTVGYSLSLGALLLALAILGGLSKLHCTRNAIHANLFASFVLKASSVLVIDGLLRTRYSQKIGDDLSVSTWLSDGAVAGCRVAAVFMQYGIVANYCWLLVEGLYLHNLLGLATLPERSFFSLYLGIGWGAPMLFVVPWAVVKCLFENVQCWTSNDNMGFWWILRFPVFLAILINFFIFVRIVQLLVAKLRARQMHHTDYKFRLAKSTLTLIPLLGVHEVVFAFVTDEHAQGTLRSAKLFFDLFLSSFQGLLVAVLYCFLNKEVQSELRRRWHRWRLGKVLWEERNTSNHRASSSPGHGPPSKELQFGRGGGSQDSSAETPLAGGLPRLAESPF", "assay": "Inhibition of [125I]glucagon binding to glucagon receptor"}}, "data": [{"smiles": "O=C(c1ccc(OCCCN2CCCC2)cc1)c1cccc2ccccc12", "values": [{"measurement": "Activity", "setting": "Rattus norvegicus [1]", "value": 28.8, "unit": "%"}, {"measurement": "Activity", "setting": "Rattus norvegicus [2]", "value": 27, "unit": "%"}, {"measurement": "IC50", "setting": "Glucagon receptor", "value": 17, "unit": "µM"}]}, {"smiles": "COc1ccc(NCCCOc2ccc(C(=O)c3cccc4ccccc34)cc2)cc1", "values": [{"measurement": "Activity", "setting": "Rattus norvegicus [1]", "value": 16.17, "unit": "%"}, {"measurement": "Activity", "setting": "Rattus norvegicus [2]", "value": 12.6, "unit": "%"}, {"measurement": "IC50", "setting": "Glucagon receptor", "value": 35, "unit": "µM"}]}, {"smiles": "O=C(c1ccc(OCCNC2CCCCC2)cc1)c1cccc2ccccc12", "values": [{"measurement": "Activity", "setting": "Rattus norvegicus [1]", "value": 7.16, "unit": "%"}]}, {"smiles": "O=C(c1ccc(OCCCl)cc1)c1cccc2ccccc12", "values": [{"measurement": "Activity", "setting": "Rattus norvegicus [1]", "value": 24, "unit": "%"}]}, {"smiles": "CN(C)C(=N)NC(=N)N", "note": "[METFORMIN]", "values": [{"measurement": "Activity", "setting": "Rattus norvegicus [1]", "value": 12.9, "unit": "%"}]}, {"smiles": "CCN(CC)CCOc1ccc(C(=O)c2cccc3ccccc23)cc1", "values": [{"measurement": "Activity", "setting": "Rattus norvegicus [1]", "value": 7.21, "unit": "%"}]}, {"smiles": "Cc1ccc(S(=O)(=O)NC(=O)NN2CC3CCCC3C2)cc1", "note": "(stereo not given) [GLICLAZIDE]", "values": [{"measurement": "Activity", "setting": "Rattus norvegicus [1]", "value": 40.4, "unit": "%"}, {"measurement": "Activity", "setting": "Rattus norvegicus [2]", "value": 27.7, "unit": "%"}]}, {"smiles": "O=C(c1ccc(OCCCNC2CCCCC2)cc1)c1cccc2ccccc12", "values": [{"measurement": "Activity", "setting": "Rattus norvegicus [1]", "value": 11.16, "unit": "%"}]}, {"smiles": "O=C(c1ccc(OCCCNCc2ccccc2)cc1)c1cccc2ccccc12", "values": [{"measurement": "Activity", "setting": "Rattus norvegicus [1]", "value": 8.06, "unit": "%"}, {"measurement": "Activity", "setting": "Rattus norvegicus [2]", "value": 7.5, "unit": "%"}]}, {"smiles": "COc1ccc(Cl)cc1C(=O)NCCc1ccc(S(=O)(=O)NC(=O)NC2CCCCC2)cc1", "note": "[GLYBURIDE]", "values": [{"measurement": "Activity", "setting": "Rattus norvegicus [1]", "value": 33.7, "unit": "%"}, {"measurement": "Activity", "setting": "Rattus norvegicus [2]", "value": 29, "unit": "%"}]}, {"smiles": "O=C(c1ccc(OCCN2CCCC2)cc1)c1cccc2ccccc12", "values": [{"measurement": "Activity", "setting": "Rattus norvegicus [1]", "value": 17.2, "unit": "%"}, {"measurement": "Activity", "setting": "Rattus norvegicus [2]", "value": 17, "unit": "%"}, {"measurement": "IC50", "setting": "Glucagon receptor", "value": 55, "unit": "µM"}]}, {"smiles": "O=C(c1ccc(OCCCN2CCCCC2)cc1)c1cccc2ccccc12", "values": [{"measurement": "Activity", "setting": "Rattus norvegicus [1]", "value": 7.16, "unit": "%"}, {"measurement": "Activity", "setting": "Rattus norvegicus [2]", "value": 6.8, "unit": "%"}]}, {"smiles": "O=C(c1ccc(OCCCCl)cc1)c1cccc2ccccc12", "values": [{"measurement": "Activity", "setting": "Rattus norvegicus [1]", "value": 22, "unit": "%"}, {"measurement": "Activity", "setting": "Rattus norvegicus [2]", "value": 8.5, "unit": "%"}]}, {"smiles": "O=C(c1ccc(OCCNCc2ccccc2)cc1)c1cccc2ccccc12", "values": [{"measurement": "Activity", "setting": "Rattus norvegicus [1]", "value": 14.9, "unit": "%"}, {"measurement": "Activity", "setting": "Rattus norvegicus [2]", "value": 5.6, "unit": "%"}]}, {"smiles": "O=C(c1ccc(OCCN2CCCCC2)cc1)c1cccc2ccccc12", "values": [{"measurement": "Activity", "setting": "Rattus norvegicus [1]", "value": 15.4, "unit": "%"}, {"measurement": "Activity", "setting": "Rattus norvegicus [2]", "value": 11.3, "unit": "%"}]}, {"smiles": "COc1ccc(NCCOc2ccc(C(=O)c3cccc4ccccc34)cc2)cc1", "values": [{"measurement": "Activity", "setting": "Rattus norvegicus [1]", "value": 9.71, "unit": "%"}, {"measurement": "Activity", "setting": "Rattus norvegicus [2]", "value": 9.2, "unit": "%"}]}]}
